Screening data: PubChem BioAssay, several laboratories
This is a sample that favours compounds with a hit; in the whole collection about 6.4% have one here.
Fibroblast inh: blocks proliferation of human lung fibroblasts. LL 47 human lung fibroblast viability, ATP luminescence; hits give low values. viability, % at 10 µM. 85,000 compounds, 1.1% hits. AID 719;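 active means viability at or below 50% in the single dose screen; inactive means viability above 50%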;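 further: compound exposure lasted 72 h before the ATP readout; 100% = median luminescence of untreated cell-only wells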
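Signal: luminescent ATP detection, CellTiter-Glo; assay system: LL 47 human lung fibroblasts; input: 1,150 cells/well; incubation: overnight cell rest, 72 h compound treatment at 37 °C; measure: % viability versus median cells-only luminescence; medium: IMEM growth medium with 15% fetal bovine serum; dosing: compound addition at 0.1% DMSO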
HUVEC inhibit: inhibitors of human endothelial cell proliferation; AID 648; viability, % at 10 µM (by protocol); HUVEC proliferation, CellTiter-Glo luminescence, 72 h; hits give low values; 86,000 compounds, 1.1% hits;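 active means viability at or below 30%; inactive means viability above 30%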;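 further: 100% = median luminescence of DMSO-only cell control wells on each plate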
Ecoli tolC: growth inhibitors of E. coli BW25113 tolC mutant; OD615; growth inhibition, % at 10 µM (by protocol); 65,000 compounds, 2.2% hits;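 active means growth inhibition at or above a cutoff equal to the mean over every tested compound plus 3 SD, cut at about 60% in these data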;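 further: growth measured after 20 h incubation at 37 °C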
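Doses: one dose of 10 µM final / Material: E. coli BW25113 ΔtolC::kan, tolC deletion mutant strain / Buffer or medium: LB with kanamycin 50 µg/mL / Evaluation: percent growth inhibition / Detection: optical density read at 615 nm / Incubation: 37 °C, 20 h exposure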
Ecoli WT expand: blocks growth of wild type E. coli BW25113; growth inhibition, % at 100 µM; OD600 absorbance; 98,000 compounds, 0.15% hits;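 active means growth inhibition above about 50% at one test dose, limit read from the data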;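 further: growth measured after 20 h incubation at 37 °C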
Jurkat tox 60K: cytotoxic compounds reducing Jurkat cell viability; Jurkat E6.1 viability, ATP luminescence, 48 h; inhibition, % at 4 µM; 56,000 compounds, 1.2% hits;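 active means inhibition above the mean inhibition of all tested compounds plus 3 SD, cut at about 28% in these data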
H69AR inhibit: blocks growth of human H69AR lung tumor cells; 85,000 compounds, 6% hits; AID 598; viability, % at 10 µM; H69AR lung tumor viability, ATP luminescence, 72 h; hits give low values;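 active means viability at or below 40%; inactive means viability above 40%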;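 further: multidrug resistant small cell line overexpressing MRP-1 efflux transporter; 100% = mean luminescence of untreated control wells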
* hit, by the source's call.

What do the screens show for `Cc1ccc(OCC(=O)NCC(=O)n2nc(C)cc2C)cc1`?
Ecoli tolC: 11.0; Ecoli WT expand: 2.0

How did COc1cc(C=O)ccc1OCC(=O)N1CCOCC1 do in these assays?
Fibroblast inh: 106.0; HUVEC inhibit: 114.6; Ecoli WT expand: -2.0; H69AR inhibit: 99.4

How did CCC1(C)Cc2c(sc3c2c2ncnn2c2nnc(SCC(=O)NCc4ccco4)n32)CO1 (centres undefined) do in these assays?
Fibroblast inh: 96.3; HUVEC inhibit: 77.8; Ecoli tolC: -4.0; Ecoli WT expand: 3.0; H69AR inhibit: 37.1*

How did CCC(c1nnnn1Cc1ccco1)N1CCC(C(N)=O)CC1 (centres undefined) do in these assays?
Fibroblast inh: 102.3; HUVEC inhibit: 99.0; Ecoli tolC: 25.5; Ecoli WT expand: 4.0; Jurkat tox 60K: 8.2; H69AR inhibit: 82.5

Results for COc1cc(/C=C(/C(=O)c2cccs2)c2nc3ccccc3[nH]2)cc(OC)c1O ?
Fibroblast inh: 18.6*; HUVEC inhibit: 102.3; Ecoli WT expand: 3.0; H69AR inhibit: 2.6*

What do the screens show for `Cc1cc(Oc2ccccc2)nc(-c2ccccc2)n1`?
Ecoli tolC: 4.0; Ecoli WT expand: -3.0; Jurkat tox 60K: 0.6

What do the screens show for `O=C(OCC(=O)N1CCc2ccccc21)C1=COCCO1`?
Fibroblast inh: 99.1; HUVEC inhibit: 94.0; Ecoli tolC: -20.6; Ecoli WT expand: 2.0; Jurkat tox 60K: -6.9; H69AR inhibit: 27.6*

Results for Cc1ccc(CNCc2cc3c(C(C)(C)C)nn(-c4ccccc4)c3[nH]c2=O)cc1 ?
Fibroblast inh: 64.7; HUVEC inhibit: 67.2; Ecoli WT expand: 1.0; H69AR inhibit: 1.9*

What do the screens show for `Cc1sc2nc(SCC(=O)NCc3ccco3)n(CCc3ccccc3)c(=O)c2c1C`?
Fibroblast inh: 46.9*; HUVEC inhibit: 60.5; Ecoli tolC: 7.5; Ecoli WT expand: -11.0; Jurkat tox 60K: 2.3; H69AR inhibit: 22.2*

What do the screens show for `COc1cccc(-n2nc(C(=O)O)c3ccccc3c2=O)c1`?
Fibroblast inh: 104.5; HUVEC inhibit: 96.3; Ecoli tolC: -3.9; Ecoli WT expand: -7.0; Jurkat tox 60K: 8.4; H69AR inhibit: 88.1

What do the screens show for `COc1ccc(CNC(=O)C(c2ccc(C)o2)N(C(=O)c2csnn2)c2ccc(C(C)C)cc2)cc1` (centres undefined)?
Fibroblast inh: 99.5; HUVEC inhibit: 107.0; Ecoli WT expand: -22.0; H69AR inhibit: 38.3*

Results for CCC(=O)Nc1cccc(NC(=S)NC(=O)Cc2ccccc2)c1 ?
Ecoli WT expand: 2.0

Results for COc1ccc(OC)c(-c2csc(N(Cc3ccco3)C(=O)c3cccs3)n2)c1 ?
Fibroblast inh: 97.8; HUVEC inhibit: 91.8; Ecoli tolC: 3.8; Ecoli WT expand: -21.0; Jurkat tox 60K: 2.2; H69AR inhibit: 8.8*

Results for COCCCNC(=O)c1ccc(Cn2c(=O)c3ccccc3n(Cc3cc(C)ccc3C)c2=O)cc1 ?
Fibroblast inh: 89.5; HUVEC inhibit: 58.0; Ecoli WT expand: -8.0; H69AR inhibit: 39.2*

How did Cc1cc(Cl)ccc1OCC(=O)Nc1ccccc1N1CCOCC1 do in these assays?
Fibroblast inh: 93.4; HUVEC inhibit: 104.3; Ecoli tolC: 86.2*; Ecoli WT expand: -19.0; Jurkat tox 60K: 7.9; H69AR inhibit: 66.9

Results for CCCn1c2ccccc2c2nnc(SC(CC)C(=O)Nc3sc4c(c3C#N)CCCC4)nc21 (centres undefined) ?
Ecoli WT expand: -13.0

Results for CC(=O)Nc1ccc(N2C(C(C)=O)=NN(c3ccc(Cl)cc3)C2c2sccc2C)cc1 (centres undefined) ?
Fibroblast inh: 93.8; HUVEC inhibit: 53.8; H69AR inhibit: 37.6*

Results for CCOC(=O)c1c(C)c(C#N)c2c3ccccc3ccn12 ?
Ecoli WT expand: -12.0

How did COc1cccc(-c2nn(C)c3sc(C(=O)N4CCN(c5ccccn5)CC4)cc23)c1 do in these assays?
Ecoli tolC: 41.9; Ecoli WT expand: -20.0; Jurkat tox 60K: 30.6

Results for O=c1cc(Nc2ccc3c(c2)OCCO3)[nH]c(=O)n1C1CCCCC1 ?
Fibroblast inh: 64.4; HUVEC inhibit: 57.2; Ecoli tolC: 26.4; Jurkat tox 60K: 58.8*; H69AR inhibit: 18.2*

How did CCCn1c(NC(=O)c2ccc(Cl)c(S(=O)(=O)N3CCCC3)c2)nc2ccccc21 do in these assays?
Fibroblast inh: 55.9; HUVEC inhibit: 41.2; Ecoli tolC: 44.3; Ecoli WT expand: -20.0; Jurkat tox 60K: 7.2; H69AR inhibit: 10.0*

Results for CN1C(=O)C(O)(CC(=O)c2ccc(F)cc2)c2cc(Br)ccc21 (centres undefined) ?
Fibroblast inh: 88.1; HUVEC inhibit: 73.1; Ecoli tolC: -0.6; Ecoli WT expand: 9.0; Jurkat tox 60K: 2.9; H69AR inhibit: 25.2*

Results for Cc1ccc(NCCC(=O)c2ccc(Br)cc2)cc1 ?
Ecoli WT expand: -1.0

Results for O=C(c1ccccc1-c1ccccc1)N1CCN(c2ccccn2)CC1 ?
Fibroblast inh: 53.3; HUVEC inhibit: 56.0; Ecoli tolC: 17.2; Ecoli WT expand: 8.0; Jurkat tox 60K: 83.8*; H69AR inhibit: 19.2*

How did CC(C)(C)OC(=O)N1CCC(c2cc(=O)n3[nH]c(-c4ccc(Cl)cc4)cc3n2)CC1 do in these assays?
Fibroblast inh: 75.8; HUVEC inhibit: 73.0; Ecoli WT expand: -5.0; H69AR inhibit: 10.9*

Results for CC(C)C[C@H](NC(=O)OC(C)(C)C)c1nnc(SCc2cccc(F)c2)o1 ?
Fibroblast inh: 92.7; HUVEC inhibit: 94.7; Ecoli tolC: 73.2*; Ecoli WT expand: -4.0; Jurkat tox 60K: 3.5; H69AR inhibit: 96.4

What do the screens show for `O=C(Nc1nc(-c2ccccn2)cs1)c1ccc(Cl)s1`?
Fibroblast inh: 28.3*; HUVEC inhibit: 28.3*; Ecoli tolC: 100.0*; Ecoli WT expand: 11.0; Jurkat tox 60K: 48.4*; H69AR inhibit: 2.9*

How did Cc1nn2c(-c3ccccc3)nnc2c2ccccc12 do in these assays?
Fibroblast inh: 97.8; HUVEC inhibit: 62.5; Ecoli tolC: 37.3; Ecoli WT expand: -5.0; Jurkat tox 60K: -5.2; H69AR inhibit: 39.1*

Results for O=C(Nc1cccnc1)Nc1ccc(Br)cc1Cl ?
Fibroblast inh: 104.3; HUVEC inhibit: 106.4; Ecoli tolC: 17.6; Ecoli WT expand: 3.0; Jurkat tox 60K: -4.2; H69AR inhibit: 91.4
